{"source": "ChEMBL document CHEMBL1148178", "about": "“Dicranin, an antimicrobial and 15-lipoxygenase inhibitor from the moss Dicranum scoparium” (1993)", "key": {"Bacillus subtilis [1]": {"tested_on": "Bacillus subtilis", "experiment": "Antibacterial activity against Bacillus subtilis NCIB 3610 at 1000 ug/disk after 24 hrs by disk diffusion assay", "type": "functional", "settings": "read-out: Diameter of inhibition zone", "outline": "(§1)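 Sterile 6 mm filter-paper disc bearing sample set in the centre of a Petri dish of 15 ml plate count agar. Overlaid with 3 ml soft nutrient agar (nutrient broth + 0.7% agar) seeded with 1% of a 16–18 h culture of the test strain. Read-out is the diameter of the growth-free zone around the disc.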"}, "Bacillus cereus [2]": {"tested_on": "Bacillus cereus", "experiment": "Bactericidal activity against Bacillus cereus NCIB 3329 at 10 ug/ml by liquid culture assay", "type": "functional, organism-based", "outline": "(§2)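 Wells hold brain heart infusion (200 µl) plus 50 µl inoculum at 10³–10⁵ cfu/ml, with dicranin added as the sodium salt in water (10–200 μg/ml tested). Cultures are incubated at the strain's optimal growth temperature. Duplicate 100 µl samples are taken at 0, 2, 4, 6, 8 and 24 h, diluted in tryptone salt to 10–500 bacteria/plate, plated on plate count agar, and colonies counted after 24 h.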"}, "Bacillus cereus [3]": {"tested_on": "Bacillus cereus", "experiment": "Antibacterial activity against Bacillus cereus NCIB 3329 at 250 ug/disk after 24 hrs by disk diffusion assay", "type": "functional", "settings": "read-out: Diameter of inhibition zone", "outline": "as §1"}, "Staphylococcus aureus [4]": {"tested_on": "Staphylococcus aureus", "experiment": "Antibacterial activity against Staphylococcus aureus T-AQ 49/YF29 at 1000 ug/disk after 24 hrs by disk diffusion assay", "type": "functional", "settings": "read-out: Diameter of inhibition zone", "outline": "as §1"}, "Bacillus subtilis [5]": {"tested_on": "Bacillus subtilis", "experiment": "Antibacterial activity against Bacillus subtilis NCIB 3610 at 25 ug/disk after 24 hrs by disk diffusion assay", "type": "functional", "settings": "read-out: Diameter of inhibition zone", "outline": "as §1"}, "Bacillus subtilis [6]": {"tested_on": "Bacillus subtilis", "experiment": "Antibacterial activity against Bacillus subtilis NCIB 3610 at 125 ug/disk after 24 hrs by disk diffusion assay", "type": "functional", "settings": "read-out: Diameter of inhibition zone", "outline": "as §1"}, "Bacillus cereus [7]": {"tested_on": "Bacillus cereus", "experiment": "Antibacterial activity against Bacillus cereus NCIB 3329 at 50 ug/disk after 24 hrs by disk diffusion assay", "type": "functional", "settings": "read-out: Diameter of inhibition zone", "outline": "as §1"}, "Bacillus cereus [8]": {"tested_on": "Bacillus cereus", "experiment": "Antibacterial activity against Bacillus cereus NCIB 3329 at 125 ug/disk after 24 hrs by disk diffusion assay", "type": "functional", "settings": "read-out: Diameter of inhibition zone", "outline": "as §1"}, "Enterococcus faecalis": {"tested_on": "Enterococcus faecalis", "experiment": "Antibacterial activity against Streptococcus faecalis NCIB 775 after 24 hrs by disk diffusion assay", "type": "functional, organism-based", "outline": "as §1"}, "Bacillus cereus [9]": {"tested_on": "Bacillus cereus", "experiment": "Antibacterial activity against Bacillus cereus NCIB 3329 at 100 ug/disk after 24 hrs by disk diffusion assay", "type": "functional", "settings": "read-out: Diameter of inhibition zone", "outline": "as §1"}, "Bacillus cereus [10]": {"tested_on": "Bacillus cereus", "experiment": "Bactericidal activity against Bacillus cereus NCIB 3329 at 150 ug/ml by liquid culture assay", "type": "functional, organism-based", "outline": "as §2"}, "Bacillus cereus [11]": {"tested_on": "Bacillus cereus", "experiment": "Antibacterial activity against Bacillus cereus NCIB 3329 at 500 ug/disk after 24 hrs by disk diffusion assay", "type": "functional", "settings": "read-out: Diameter of inhibition zone", "outline": "as §1"}, "Staphylococcus aureus [12]": {"tested_on": "Staphylococcus aureus", "experiment": "Antibacterial activity against Staphylococcus aureus T-AQ 49/YF29 at 100 ug/disk after 24 hrs by disk diffusion assay", "type": "functional", "settings": "read-out: Diameter of inhibition zone", "outline": "as §1"}, "Bacillus subtilis [13]": {"tested_on": "Bacillus subtilis", "experiment": "Antibacterial activity against Bacillus subtilis NCIB 3610 at 100 ug/disk after 24 hrs by disk diffusion assay", "type": "functional", "settings": "read-out: Diameter of inhibition zone", "outline": "as §1"}, "Bacillus subtilis [14]": {"tested_on": "Bacillus subtilis", "experiment": "Antibacterial activity against Bacillus subtilis NCIB 3610 at 500 ug/disk after 24 hrs by disk diffusion assay", "type": "functional", "settings": "read-out: Diameter of inhibition zone", "outline": "as §1"}, "Bacillus subtilis [15]": {"tested_on": "Bacillus subtilis", "experiment": "Antibacterial activity against Bacillus subtilis NCIB 3610 at 250 ug/disk after 24 hrs by disk diffusion assay", "type": "functional", "settings": "read-out: Diameter of inhibition zone", "outline": "as §1"}, "Bacillus cereus [16]": {"tested_on": "Bacillus cereus", "experiment": "Antibacterial activity against Bacillus cereus NCIB 3329 at 1000 ug/disk after 24 hrs by disk diffusion assay", "type": "functional", "settings": "read-out: Diameter of inhibition zone", "outline": "as §1"}, "Staphylococcus aureus [17]": {"tested_on": "Staphylococcus aureus", "experiment": "Antibacterial activity against Staphylococcus aureus T-AQ 49/YF29 at 250 ug/disk after 24 hrs by disk diffusion assay", "type": "functional", "settings": "read-out: Diameter of inhibition zone", "outline": "as §1"}, "[18]": {"tested_on": "Geobacillus stearothermophilus", "experiment": "Antibacterial activity against Bacillus stearothermophilus NCA 1518 at 50 ug/disk after 24 hrs by disk diffusion assay", "type": "functional", "settings": "read-out: Diameter of inhibition zone", "outline": "as §1"}, "Staphylococcus aureus [19]": {"tested_on": "Staphylococcus aureus", "experiment": "Antibacterial activity against Staphylococcus aureus T-AQ 49/YF29 at 25 ug/disk after 24 hrs by disk diffusion assay", "type": "functional", "settings": "read-out: Diameter of inhibition zone", "outline": "as §1"}, "Bacillus cereus [20]": {"tested_on": "Bacillus cereus", "experiment": "Bactericidal activity against Bacillus cereus NCIB 3329 at 50 ug/ml by liquid culture assay", "type": "functional, organism-based", "outline": "as §2"}, "[21]": {"tested_on": "Geobacillus stearothermophilus", "experiment": "Antibacterial activity against Bacillus stearothermophilus NCA 1518 at 1000 ug/disk after 24 hrs by disk diffusion assay", "type": "functional", "settings": "read-out: Diameter of inhibition zone", "outline": "as §1"}, "Bacillus cereus [22]": {"tested_on": "Bacillus cereus", "experiment": "Antibacterial activity against Bacillus cereus NCIB 3329 at 10 ug/disk after 24 hrs by disk diffusion assay", "type": "functional", "settings": "read-out: Diameter of inhibition zone", "outline": "as §1"}, "[23]": {"tested_on": "Geobacillus stearothermophilus", "experiment": "Bactericidal activity against Bacillus stearothermophilus NCA 1518 at 50 to 150 ug/ml upto 4 hrs by liquid culture assay", "type": "functional, organism-based", "outline": "as §2"}, "Bacillus subtilis [24]": {"tested_on": "Bacillus subtilis", "experiment": "Antibacterial activity against Bacillus subtilis NCIB 3610 at 50 ug/disk after 24 hrs by disk diffusion assay", "type": "functional", "settings": "read-out: Diameter of inhibition zone", "outline": "as §1"}, "Staphylococcus aureus [25]": {"tested_on": "Staphylococcus aureus", "experiment": "Antibacterial activity against Staphylococcus aureus T-AQ 49/YF29 at 50 ug/disk after 24 hrs by disk diffusion assay", "type": "functional", "settings": "read-out: Diameter of inhibition zone", "outline": "as §1"}}, "note": "Activity calls are given as the source filed them. The calls are words filed in the database; no cut-off is given here."}
{"smiles": "CC/C=C\\C/C=C\\C/C=C\\CC#CCCCCC(=O)O", "note": "[DICRANIN]", "values": [{"measurement": "zone of inhibition at 1000 µg/disc", "setting": "Bacillus subtilis [1]", "value": 20, "unit": "mm"}, {"measurement": "Activity", "setting": "Bacillus cereus [2]", "value": "inactive"}, {"measurement": "zone of inhibition at 250 µg/disc", "setting": "Bacillus cereus [3]", "value": 19, "unit": "mm"}, {"measurement": "zone of inhibition at 1000 µg/disc", "setting": "Staphylococcus aureus [4]", "value": 23, "unit": "mm"}, {"measurement": "zone of inhibition at 25 µg/disc", "setting": "Bacillus subtilis [5]", "value": 8, "unit": "mm"}, {"measurement": "zone of inhibition at 125 µg/disc", "setting": "Bacillus subtilis [6]", "value": 14, "unit": "mm"}, {"measurement": "zone of inhibition at 50 µg/disc", "setting": "Bacillus cereus [7]", "value": 10, "unit": "mm"}, {"measurement": "zone of inhibition at 125 µg/disc", "setting": "Bacillus cereus [8]", "value": 16, "unit": "mm"}, {"measurement": "Activity", "setting": "Enterococcus faecalis", "value": "Active"}, {"measurement": "zone of inhibition at 100 µg/disc", "setting": "Bacillus cereus [9]", "value": 15, "unit": "mm"}, {"measurement": "Activity", "setting": "Bacillus cereus [10]", "value": "Active"}, {"measurement": "zone of inhibition at 500 µg/disc", "setting": "Bacillus cereus [11]", "value": 22, "unit": "mm"}, {"measurement": "zone of inhibition at 100 µg/disc", "setting": "Staphylococcus aureus [12]", "value": 16, "unit": "mm"}, {"measurement": "zone of inhibition at 100 µg/disc", "setting": "Bacillus subtilis [13]", "value": 13, "unit": "mm"}, {"measurement": "zone of inhibition at 500 µg/disc", "setting": "Bacillus subtilis [14]", "value": 19, "unit": "mm"}, {"measurement": "zone of inhibition at 250 µg/disc", "setting": "Bacillus subtilis [15]", "value": 16, "unit": "mm"}, {"measurement": "zone of inhibition at 1000 µg/disc", "setting": "Bacillus cereus [16]", "value": 25, "unit": "mm"}, {"measurement": "zone of inhibition at 250 µg/disc", "setting": "Staphylococcus aureus [17]", "value": 21, "unit": "mm"}, {"measurement": "zone of inhibition at 50 µg/disc", "setting": "[18]", "value": 11, "unit": "mm"}, {"measurement": "zone of inhibition at 25 µg/disc", "setting": "Staphylococcus aureus [19]", "value": 0, "unit": "mm"}, {"measurement": "Activity", "setting": "Bacillus cereus [20]", "value": "Active"}, {"measurement": "zone of inhibition at 1000 µg/disc", "setting": "[21]", "value": 35, "unit": "mm"}, {"measurement": "zone of inhibition at 10 µg/disc", "setting": "Bacillus cereus [22]", "value": 0, "unit": "mm"}, {"measurement": "Activity", "setting": "[23]", "value": "Active"}, {"measurement": "zone of inhibition at 50 µg/disc", "setting": "Bacillus subtilis [24]", "value": 11, "unit": "mm"}, {"measurement": "zone of inhibition at 50 µg/disc", "setting": "Staphylococcus aureus [25]", "value": 11, "unit": "mm"}]}
